# MC4R barr agon = human MC4R agonism via beta-arrestin. P32245. U2OS MC4R beta-arrestin complementation, luminescence; percent of melanotan II response, DMSO zero. activation, % at 8.9 µM. 0.98% of 360,000 active;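 active means activation above a per-plate cutoff, the mean activation of sample wells on that plate plus 3 SD, cut at about 8% in these data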
# TLR9-MyD88 inh = TLR9-MyD88 interaction inhibition; inhibition, % at 4.98 µM; Q9NR96+Q99836; AID 504734; 0.21% of 340,000 active; CHO BLA complementation TLR9-MyD88, CCF4 FRET ratio;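 active means inhibition above the mean over all tested compounds plus 3 SD, cut at about 21% in these data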
# NOD2-RIPK2 inh = blocks binding of human NOD2 to RIPK2 | O43353 | CHO BLA complementation NOD2-RIPK2, CCF4 ratio | inhibition, % at 4.98 µM | 0.38% of 360,000 active | AID 624267; in the data active means inhibition above about 21%
# TLR4-MyD88 BLA = inhibitors of human TLR4-MyD88 binding | O00206+Q99836 | HeLa CL3-4 TLR4/MyD88 BLA complementation, FRET ratio | inhibition, % at 8.4 µM | 0.18% of 200,000 active | AID 861; in the data active means inhibition above about 25%
# MC4R antagonist = blocks human MC4R cAMP signaling. inhibition, % at 6.5 µM. P32245. MC4R-expressing cells, MTII-stimulated cAMP, LANCE TR-FRET. 0.48% of 360,000 active;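 active means inhibition above its plate's cutoff, the mean of tested wells on that plate plus 3 SD, cut at about 29% in these data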
#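 system = U2OS cells with stable human MC4R expression | also added = Melanotan II challenge after compound preincubation | dosing = one concentration, 6.5 µM nominal | incubation = compound 30 min, challenge 1 h, detection 1 h | measured by = TR-FRET with Eu-cAMP and labeled anti-cAMP, 671 nm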
# NTR1 ag = activates human neurotensin receptor 1; AID 493036; 0.17% of 330,000 active; NTR1-U2OS beta-arrestin-GFP spot imaging, agonist mode; P30989; activation, % at 20 µM;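 active means activation at or above 40% of the spot to cytoplasm intensity ratio, with at least 20 cells analyzed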
# NOD2 RIPK2 conf = confirmation of human NOD2-RIPK2 interaction inhibitors | shares compounds with NOD2-RIPK2 inh | CHO cells, NOD2-RIPK2 BLA complementation, CCF4 FRET | inhibition, % at 4.98 µM | 70% of 1,200 active;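 active means mean inhibition across replicates above a set limit taken from the earlier primary screen, cut at about 21% in these data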
# NOD2 BLA counter = counter-screen for NOD2-RIPK2 interaction inhibitors: BLA reporter. shares compounds with NOD2-RIPK2 inh. CHO BLA reporter, CCF4 FRET ratio, counterscreen. inhibition, % at 4.98 µM. 57% of 1,200 active;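 active means mean inhibition above the low-control mean inhibition plus three low-control SD, cut at about 11% in these data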
# Numbers stand for hits; n = inactive; x = no result given. Most compounds without a hit are left out; they make up all but 1.9% or so of the library.
SMILES,MC4R barr agon,TLR9-MyD88 inh,NOD2-RIPK2 inh,TLR4-MyD88 BLA,MC4R antagonist,NTR1 ag,NOD2 RIPK2 conf,NOD2 BLA counter
COCCN(CCOC)Cc1c(O)ccc2c1O/C(=C\c1ccco1)C2=O,n,n,23,x,n,n,43,46
COc1ccc2c(c1)sc1nc(-c3ccccc3)cn12,n,n,40.0,n,n,n,n,n
Cc1onc(-c2ccc(Cl)cc2Cl)c1-c1csc(N/N=C/c2ccccc2)n1,n,n,n,x,n,n,x,x
O=C1NC(Cc2ccccc2)c2nc3ccccc3c(=O)n2-c2cc3ccccc3cc21 (stereo not drawn),n,n,n,x,n,x,x,x
CSc1cnn(CCC#N)c(=O)n1,x,x,n,x,x,x,x,x
CCC(=O)Oc1ccc2c(c1)O/C(=C\c1ccco1)C2=O,n,x,44,x,n,n,56,61
Cc1cc(NC(=O)CSc2nnc3ccc(-c4ccc(F)cc4)nn23)no1,n,n,n,x,n,n,x,x
CCC(=O)c1ccc(OCC(=O)NCC2COc3ccccc3O2)cc1 (stereo not drawn),n,n,n,x,n,n,x,x
COC(=O)C[C@H]1C=C[C@H](NS(=O)(=O)c2cn(C)cn2)[C@@H](CO)O1,x,x,n,x,x,x,x,x
CCOC(=O)N1CCN(C(=O)C2CCN(C(=O)c3ccccc3C)CC2)CC1,n,n,22,x,n,x,71,18
Cc1cc(C)nc(N/N=C/c2ccccc2OCc2ccc([N+](=O)[O-])cc2)n1,n,n,n,n,n,n,x,x
O=C1/C(=C\c2ccccc2)CN(C(=O)CCN2CCCCC2)C/C1=C/c1ccccc1,n,n,36,x,n,x,55,n
NS(=O)(=O)c1ccc(CCNC(=O)CSc2nc3ccsc3c(=O)n2C2CC2)cc1,n,n,n,n,n,n,x,x
CC(C)N1CCC(N2CCN(C3CCCCCC3)CC2CCO)CC1 (stereo not drawn),n,n,n,n,n,n,x,x
O=C(c1ccccc1Cl)N(Cc1ccc(Br)cc1)N1C(=O)CCC1=O,n,n,23,n,n,n,n,n
CN(CC(=O)Nc1ccc(F)c(F)c1F)C(=O)c1ccc2c(c1)S(=O)(=O)N=C1CCCCCN12,n,n,n,x,n,n,x,x
CN(C)CC(C(=O)c1ccccc1)c1ccccc1 (stereo not drawn),n,n,23,n,n,n,n,n
CCOc1ccccc1C=NNC(=O)C(=O)NN=Cc1ccccc1OCC,n,n,24,x,n,x,n,n
CCOC(=O)/C=C/S(=O)(=O)c1ccc(NC(C)=O)cc1,n,23,22,n,n,n,54,21
Fc1ccc(C2=CC(c3ccco3)n3ncnc3N2)cc1 (stereo not drawn),n,35,36,n,n,n,n,12
COc1ccc(C(C(=O)NCc2ccccc2)n2c(=O)c(-c3cc4ccccc4[nH]3)nc3ccccc32)cc1 (stereo not drawn),x,x,44,x,x,x,40,64
CCN(CC)CCN1C(=O)/C(=C\c2ccc(Cl)c([N+](=O)[O-])c2)SC1=Nc1ccc(OC)cc1,n,n,72,x,n,n,54,n
COc1cc2c(cc1OC)C(c1ccccc1[N+](=O)[O-])=NCC2,x,x,n,x,x,x,x,x
COc1cc2oc3ccc(C#Cc4ccc(N)cc4)cc3c(=O)c2cc1OC,n,n,n,x,n,x,x,x
CS(=O)(=O)c1ccc(S(=O)CC(=O)OCc2ccccc2)c([N+](=O)[O-])c1 (stereo not drawn),n,n,25,n,n,x,56,25
CCCCn1c(SCC(=O)NCc2ccco2)nc2ccccc2c1=O,n,n,n,n,n,n,x,x
Cc1nn(-c2ccc(F)cc2)c(Cl)c1C(=O)OC(C)C(=O)N(C)C1CCCCC1 (stereo not drawn),n,n,n,x,n,n,x,x
CCN(CC)CCC(=O)N1C/C(=C/c2ccccc2)C(=O)/C(=C\c2ccccc2)C1,n,n,24,x,n,x,47,n
CCOC(=O)/C=C/C(=O)Nc1ccc(S(=O)(=O)Nc2c(C)cc(C)cc2C)cc1,n,n,n,n,n,n,x,x

# Bioassay records: PubChem, several laboratories
